Many of the other results were omitted from the sample, so hits are more common in it than they were.
CHOP inh: inhibitors of CHOP induction in ER stress response | CHO-K1 CHOP-promoter luciferase, tunicamycin-induced, 15-18 h | inhibition, % at 10 µM | hit rate 3.8% among 220,000;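 active = compounds that reduced the stress-induced luciferase reporter signal by more than about 70% of percent inhibition, limit read from the data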;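 note: 0% = tunicamycin plus vehicle and 100% = wells without tunicamycin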
TLR9-MyD88 inh: inhibitors of human TLR9-MyD88 binding | CHO BLA complementation TLR9-MyD88, CCF4 FRET ratio | inhibition, % at 4.98 µM | hit rate 0.21% among 340,000 | AID 504734;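 active = inhibition above the mean over all tested compounds plus 3 SD, cut at about 21% in these data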;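 note: 0% = DMSO only wells and 100% = clavulanate BLA inhibitor control wells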
Target sequence (Q99836 whole entry, looked up): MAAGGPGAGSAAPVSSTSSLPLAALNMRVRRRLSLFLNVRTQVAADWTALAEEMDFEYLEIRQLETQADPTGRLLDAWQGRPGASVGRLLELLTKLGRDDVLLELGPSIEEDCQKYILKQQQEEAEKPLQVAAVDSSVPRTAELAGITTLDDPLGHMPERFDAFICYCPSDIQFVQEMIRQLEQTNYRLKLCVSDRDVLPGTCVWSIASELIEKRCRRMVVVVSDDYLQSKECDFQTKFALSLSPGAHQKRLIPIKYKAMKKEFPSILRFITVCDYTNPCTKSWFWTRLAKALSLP
Target sequence (Q9NR96 whole entry, looked up): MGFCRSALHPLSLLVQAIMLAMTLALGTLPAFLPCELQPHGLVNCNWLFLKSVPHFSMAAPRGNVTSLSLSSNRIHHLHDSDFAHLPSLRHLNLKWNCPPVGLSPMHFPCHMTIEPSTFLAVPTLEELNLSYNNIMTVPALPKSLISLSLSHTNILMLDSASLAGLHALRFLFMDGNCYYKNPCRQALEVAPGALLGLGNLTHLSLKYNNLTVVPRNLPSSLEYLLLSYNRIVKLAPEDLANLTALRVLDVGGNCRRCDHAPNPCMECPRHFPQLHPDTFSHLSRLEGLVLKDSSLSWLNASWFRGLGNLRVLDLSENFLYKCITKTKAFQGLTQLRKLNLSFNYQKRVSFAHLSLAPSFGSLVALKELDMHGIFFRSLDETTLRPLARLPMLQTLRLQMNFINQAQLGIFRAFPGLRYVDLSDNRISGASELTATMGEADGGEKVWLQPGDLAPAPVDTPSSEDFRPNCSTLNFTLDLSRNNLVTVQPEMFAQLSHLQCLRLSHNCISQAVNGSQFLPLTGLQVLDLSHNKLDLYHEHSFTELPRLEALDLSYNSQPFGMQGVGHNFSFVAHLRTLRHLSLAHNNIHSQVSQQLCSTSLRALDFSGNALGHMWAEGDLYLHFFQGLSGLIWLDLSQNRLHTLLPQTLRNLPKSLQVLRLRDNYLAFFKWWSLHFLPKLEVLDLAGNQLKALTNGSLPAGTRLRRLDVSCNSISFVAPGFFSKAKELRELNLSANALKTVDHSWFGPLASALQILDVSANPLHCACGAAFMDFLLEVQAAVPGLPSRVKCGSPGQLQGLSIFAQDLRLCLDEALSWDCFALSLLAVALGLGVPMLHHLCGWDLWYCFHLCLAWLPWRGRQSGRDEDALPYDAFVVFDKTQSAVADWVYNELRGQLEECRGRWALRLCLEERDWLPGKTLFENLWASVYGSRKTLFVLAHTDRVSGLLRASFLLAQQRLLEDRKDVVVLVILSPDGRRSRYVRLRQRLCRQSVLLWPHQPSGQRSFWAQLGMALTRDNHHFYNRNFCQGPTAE
UPR XBP1 act: activators of adaptive arm of unfolded protein response (XBP1); AID 463104; activation, % at 20 µM; CHO-XBP1 luciferase reporter, IRE1-XBP1 UPR activation, luminescence; percent of tunicamycin response, DMSO as zero; hit rate 0.33% among 330,000;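 active = versus positive control, 20 µM dose yields 30% or more activation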;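 note: 100% = tunicamycin at 10 µg/mL and 0% = DMSO only wells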
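Material: CHO cell line with stable XBP1 luciferase reporter; buffer or medium: F12 medium containing 10% fetal bovine serum; compound: single point, 20 µM final compound, 1% DMSO; incubation: 6 h treatment, 37 °C; measured by: glow luminescence from Steady-Glo reagent; evaluation: activation, % of tunicamycin; control set: tunicamycin high, DMSO low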
NOD2-RIPK2 inh: NOD2-RIPK2 protein interaction inhibition; CHO BLA complementation NOD2-RIPK2, CCF4 ratio; AID 624267; hit rate 0.38% among 360,000; O43353; inhibition, % at 4.98 µM; in the data active = inhibition above about 21%;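 note: 0% = vehicle only and 100% = reference blocker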
UPR CHOP act: activators of apoptotic arm of unfolded protein response (CHOP). hit rate 0.34% among 330,000. CHO-CHOP luciferase reporter, UPR activation, luminescence; percent of tunicamycin response over DMSO baseline. activation, % at 10 µM. AID 449763;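 active = at 10 µM dose, activation of 40% or more, normalized to positive control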;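 note: 100% = tunicamycin at 10 µg/mL and 0% = DMSO alone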
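assay system = CHO CHOP reporter cells | amount = 500 CHO-CHOP cells per well | buffer or medium = F12 with 10% FBS | incubation = 16-18 h cell attachment, then 6 h compound exposure, 37 °C | detection = luminescence read with Steady-Glo | read-out = percent activation relative to tunicamycin control | controls = tunicamycin high control, DMSO low control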
TLR4-MyD88 BLA: blocks binding of human TLR4 to MyD88; HeLa CL3-4 TLR4/MyD88 BLA complementation, FRET ratio; inhibition, % at 8.4 µM; hit rate 0.18% among 200,000; AID 861; O00206+Q99836; in the data active = inhibition above about 25%;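 note: 0% = vehicle and 100% = reference inhibitor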
CHOP inh conf: confirmation of CHOP induction inhibitors. shares compounds with CHOP inh. inhibition, % at 10 µM. CHO-CHOP promoter luciferase reporter, tunicamycin-induced, luminescence. hit rate 45% among 2,100;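 active = mean of three repeat readings of reporter signal inhibition above a set limit, cut at about 70% in these data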;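 note: 0% = tunicamycin plus vehicle and 100% = wells lacking tunicamycin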
Active calls of the source: *; . = no result shown.

SMILES	CHOP inh	TLR9-MyD88 inh	UPR XBP1 act	NOD2-RIPK2 inh	UPR CHOP act	TLR4-MyD88 BLA	CHOP inh conf
COc1cc(C(=O)COC(=O)c2ccc3c(c2)OCCO3)cc(OC)c1OC	.	-7	.	-10	.	.	.
COc1ccc(Br)c(Cn2c(C)c(C(=O)NCc3ccc4c(c3)OCCO4)sc2=O)c1	.	.	.	-8	.	.	.
NC(=O)c1cc[n+](CC2=C(C(=O)O)N3C(=O)[C@@H](NC(=O)[C@@H](c4ccccc4)S(=O)(=O)[O-])[C@H]3SC2)cc1	-26	.	.	.	.	.	.
Cc1csc(NC(=O)CSc2nnc(C)s2)n1	6	-13	1	0	1	4	.
Cc1ccc(NCC(=O)N/N=C/c2cccc(Oc3ccccc3)c2)cc1	101*	-10	-3	-6	2	9	85*
CSc1nsc(NC(=O)Cc2ccccc2)n1	2	-4	0	-8	2	9	.
Cc1csc(NC(=O)Cc2coc3cc(C)c(C(C)C)cc23)n1	99*	1	-3	9	-1	10	42
CCc1ccc(OCCNC(=O)c2ccccc2SCc2ccccc2)cc1	99*	-2	1	-14	-2	1	91*
CC(=O)C(C(C)=O)c1c(Cl)c(O)c(O)c2c(C(=O)c3ccccc3)coc12	.	2	-2	-4	25	-1	100*
CCOC(=O)c1cnc2ccc(OC)cc2c1NCc1ccccc1	51	-2	-2	-4	0	1	.
CC(C)(C)OC(=O)N[C@@H](Cc1ccccc1)c1nnc(S(=O)(=O)Cc2ccccc2)o1	109*	.	-5	.	-10	14	125*
C[C@@H]1CN([C@H](C)CO)C(=O)CCCn2nncc2CO[C@H]1CN(C)C(=O)Cc1ccccc1	.	-18	.	-9	.	.	.
CCC(C)[C@H](NC(=O)OC(C)(C)C)C(=O)N/N=C/C1=Cc2ccccc2OC1 (some centres not stated)	106*	3	2	-12	0	-3	40
C[C@H](CO)N1C[C@H](C)[C@@H](CN(C)Cc2ccc(C(=O)O)cc2)Oc2c(cccc2N(C)C)C1=O	.	0	1	3	1	.	.
O=C1N(Cc2ccccc2F)c2ccccc2C12OCCCO2	-6	8	1	-16	2	-8	.
CCOc1ccccc1N1CCN(S(=O)(=O)c2ccc3c4c(cccc24)C(=O)N3)CC1	99*	-7	-1	3	-1	2	9
Cc1cc(C)nc(-n2cc(C(=O)c3cc(F)ccc3O)cn2)n1	97*	-8	0	-10	0	0	27
CC(C)(C)C1CCC(C(=O)OCC(=O)c2ccc[nH]2)CC1 (configuration not stated)	101*	6	-2	0	4	8	100*
CC1(C)NC(=O)N(CCC(=O)Nc2ccc(C(C)(C)C)cc2)C1=O	.	9	.	-3	.	.	.
Clc1ccc(-c2csc(N/N=C/c3cccnc3)n2)c(Cl)c1	98*	-5	2	1	0	4	87*
CCc1nc2ccc(C(=O)Nc3ccc4c(c3)OCC(=O)N4)cn2c1N(C)Cc1nccn1C	.	.	.	-10	.	.	.
Nc1c(C(=O)C2CC2)sc2nc(-c3ccccc3)cc(C(F)(F)F)c12	28	16	1	-1	2	8	.
Cc1cc(-c2cc(-c3ccc(Cl)cc3)nc(N)c2C#N)co1	106*	-9	2	11	-3	-35	-48
Cc1ccc2nc(NC(=O)c3ccc4ncsc4c3)sc2c1	103*	15	0	-5	3	-1	-13
COC(=O)C[C@H]1CC[C@H](NC(=O)Nc2ccccc2OC)[C@@H](CO)O1	.	.	.	2	.	.	.
SMILES	CHOP inh	TLR9-MyD88 inh	UPR XBP1 act	NOD2-RIPK2 inh	UPR CHOP act	TLR4-MyD88 BLA	CHOP inh conf
CC(C)C(=O)N1CCCC1(C)C(=O)N(C)Cc1cccc2ccccc12 (configuration not stated)	.	.	.	-4	.	.	.
COC(=O)COc1ccc(S(=O)(=O)NC2CCCCCC2)cc1	-26	-15	-4	-12	-1	4	.
COc1ccc(/C=C(/C(=O)Nc2ccccc2C(=O)N2CCCC2)c2ccccc2)cc1	7	-1	-1	11	0	-1	.
CC(C)Oc1cc(O)c2c(=O)c(-c3ccc(O)cc3)coc2c1	.	6	6	-10	8	-17	20
CCOC1=C2CN(S(=O)(=O)c3ccc(C)cc3)C(c3ccccc3)CC2N(S(=O)(=O)c2ccccc2Cl)C(c2ccccc2)C1 (configuration not stated)	.	.	.	-11	.	.	.
CC(C)C[C@@H](CN)NC(=O)c1nc[nH]c1C(=O)N[C@@H](C)C(=O)CNC[C@H](C)NC(=O)c1nc[nH]c1C(=O)N[C@@H](Cc1ccccc1)C(=O)O	.	-2	.	-3	.	.	.
COc1ccccc1NC(=O)Nc1nnc([C@@H]2C[C@H](O)[C@@H](CO)O2)s1	.	.	.	-11	.	.	.
CCCCCCCCCS(=O)(=O)N/N=C/c1cccc([N+](=O)[O-])c1	99*	0	-1	1	-1	1	97*
Cc1oc2ccc(NS(=O)(=O)c3ccc(C(C)(C)C)cc3)cc2c1C(=O)Nc1ccccc1	107*	-1	-4	3	3	18	45
COCCNC(=O)c1cn(C)c2ccc(S(=O)(=O)N3CCCC3)cc2c1=O	.	-1	-8	0	0	.	.
COc1ccc(C2C=C(C)Nc3ncnn32)cc1 (configuration not stated)	.	-1	2	-23	7	.	.
Cc1cccc(C(=O)Nc2ccc(C(=O)/C=C/c3cccnc3)cc2)c1	-56	6	.	6	.	13	.
COc1c(C(=O)Nc2ccc3[nH]c(=O)[nH]c3c2)cc2ccccc2c1Br	100*	4	-3	17	-1	2	-15
C=CCSc1n[nH]c(-c2ccc(OCCCC)cc2)n1	106*	9	5	-8	3	-8	97*
CCNC(=O)C1(C)CCCN1C(=O)c1cc(C)on1 (configuration not stated)	.	.	.	0	.	.	.
Cc1ccc(S(=O)(=O)N/N=C\c2cn(-c3ccccc3)nc2-c2ccccc2)cc1	97*	2	-3	-9	4	2	5
COc1ccc(S(=O)(=O)N(C)C[C@H]2OCc3cn(nn3)CCCC(=O)N([C@H](C)CO)C[C@@H]2C)cc1	.	-8	.	1	.	.	.
O=C(Cn1c(COc2ccccc2)nc2ccccc21)Nc1cc(Cl)cc(Cl)c1	109*	-5	18	-9	6	-5	32
Cc1ccc(NC(=O)c2ccc(Nc3c([N+](=O)[O-])cc([N+](=O)[O-])cc3[N+](=O)[O-])cc2)cc1	104*	-2	-5	7	-6	-2	108*
CCCCC1=CC2=C(c3ccco3)C(=O)C(C)(OC(=O)c3ccc(OC)cc3)C(=O)C2=CN1c1ccccc1 (configuration not stated)	104*	6	-1	1	1	.	-64
